Measured values reported in article PMC12391519 (Scientific Reports, 2025).

Tests used:
[1] = Adverse events during TEIC therapy; format: in vivo, human; settings: ROC analysis, n = 41
Summary of the method: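 Renal dysfunction was a serum creatinine rise of ≥0.3 mg/dL within 48 h, or ≥1.5-times baseline within seven days, of TEIC administration. Hepatic dysfunction was AST or ALT outside the normal limit of ≤30 IU/L (CTCAE v5.0). ROC analysis used measured free trough TEIC (ultrafiltration, HPLC-UV). The cutoff was the point where sensitivity and specificity, plotted against free concentration, gave the best result.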

[2] = Free serum TEIC trough concentration by ultrafiltration followed by HPLC; format: in vivo, human
Summary of the method: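 Trough serum (1 mL) was ultrafiltered through a 30 kDa cutoff filter. The filtrate got primidone internal standard, acetonitrile deproteinisation and 0.1 M HCl/chloroform cleanup, then C18 HPLC-UV at 215 nm; calibrators were in ultrafiltered human serum. Response was […] CRP decrease plus ≥0.3 °C fever reduction for two consecutive days within 96 h. Adverse events were renal or hepatic dysfunction. Groups were compared by Mann–Whitney U.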

[3] = test system: serum albumin; experiment: Free TEIC percentage; format: in vitro ADME, human; settings: patient serum, HPLC-UV
Summary of the method: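 Free percentage is free/total trough TEIC, both measured by HPLC-UV at 215 nm; free drug was taken after 30 kDa ultrafiltration of serum. Samples were drawn before dosing on days 3–4 (loading: five doses, median 13 mg/kg every 12 h) or from day 7 (maintenance: median 7.8 mg/kg once daily). Relation to albumin was assessed by Spearman rank correlation.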

[4] = Total serum TEIC trough concentration by HPLC in patients on TEIC therapy; format: in vivo, human
Summary of the method: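 Trough serum was drawn before dosing (days 3–4 of loading, day 7 onward of maintenance), centrifuged 1,800 g for 15 min at 25 °C and stored at –30 °C. It got primidone internal standard, acetonitrile deproteinisation and 0.1 M HCl/chloroform cleanup. HPLC-UV ran at 215 nm on a C18 column at 35 °C with a 10 mM phosphate pH 3.0/acetonitrile gradient at 1.0 mL/min. Calibrators were in commercial human serum; groups were compared by Mann–Whitney U.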

[5] = test system: albumin; settings: cited from earlier work
[6] = cited from earlier work

Teicoplanin
Cutoff value of free serum TEIC concentration for occurrence of adverse events [1]: 2.07 µg/mL | Free serum TEIC concentration, single patient with adverse events ([2]; another patient, total serum TEIC < 40 μg/mL, adverse events noted): 6.31 µg/mL | Trough free concentration, loading dose period, median ([2]; loading dose period, ultrafiltration 30 kDa, HPLC-UV, median): 1.50 µg/mL | Trough free concentration, maintenance dose period, median ([2]; maintenance dose period, ultrafiltration 30 kDa, HPLC-UV, median): 1.65 µg/mL | Free serum TEIC concentration, patients with adverse events, median ([2]; n = 7, median): 2.60 µg/mL | Free serum TEIC concentration, patients without effective response, median ([2]; n = 7, median): 1.26 µg/mL | Free serum TEIC concentration, patients with effective response, median ([2]; n = 17, median): 1.50 µg/mL | Free serum TEIC concentration, patients without adverse events, median ([2]; n = 34, median): 1.35 µg/mL | Free serum TEIC concentration, single patient with efficacy ([2]; one of the 17 patients who showed efficacy, total serum TEIC < 15 µg/mL): 1.67 µg/mL | Free serum TEIC concentration, single patient with high total concentration ([2]; one patient, total serum TEIC > 40 μg/mL): 1.78 µg/mL | Free teicoplanin percentage, median ([3]; all samples, ultrafiltration 30 kDa, free/total): 6.3% | Free teicoplanin percentage, loading dose period, median ([3]; loading dose period, ultrafiltration): 6.2% | Free teicoplanin percentage, maintenance dose period, median ([3]; maintenance dose period, ultrafiltration): 6.3% | Trough total concentration, loading dose period, median ([4]; loading dose period (days 3–4, median dose 13 mg/kg every 12 h), serum, HPLC-UV): 24.3 µg/mL | Trough total concentration, maintenance dose period, median ([4]; maintenance dose period (day 7 onward, median dose 7.8 mg/kg once daily), serum, HPLC-UV): 26.2 µg/mL | Total serum TEIC concentration, patients with adverse events, median ([4]; n = 7): 36.1 µg/mL | Total serum TEIC concentration, patients without effective response, median ([4]; n = 7): 21.1 µg/mL | Total serum TEIC concentration, patients with effective response, median ([4]; n = 17): 24.8 µg/mL | Total serum TEIC concentration, patients without adverse events, median ([4]; n = 34): 30.1 µg/mL | nKa (binding sites per albumin molecule × association constant) ([5]; analysis of Yano et al.): 1.78 (g/dL)^−1 | Protein-binding rate used by Byrne et al. [5]: 90–95% | Protein-binding rate ([5]; in humans, serum albumin): ≥ 90% | Cutoff of mean free serum TEIC concentration associated with renal dysfunction ([6]; Sugiyama et al.): 4.2 µg/mL | Effective total serum TEIC trough concentrations in clinical settings [6]: 15 to 40 µg/mL | Effective total serum TEIC trough concentrations, complicated infections [6]: 20 to 40 µg/mL | Effective total serum TEIC trough concentrations, uncomplicated infections [6]: 15 to 30 µg/mL | TEIC concentration causing renal dysfunction [6]: > 60 µg/mL
